This is an account of results in ChEMBL document CHEMBL4715780, “Biological evaluation of tetracationic compounds based on two 1,4-diazabicyclo[2.2.2]octane moieties connected by different linkers” (Bioorg Med Chem, 2016).

Data set [1] has as its system Staphylococcus aureus. Briefly: Bactericidal activity against […] Staphylococcus aureus ATCC 25923 assessed as reduction in colony forming unit at 5 ug/ml measured at 4 hrs by time kill assay relative to control. In kind it is functional. Also noted: scale not given: the % may be the effect or the level left. The following applies: dose 5 µg/ml. Summed up: (§1)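 S. aureus overnight culture was adjusted in MHB to ~8 × 10⁵ CFU/mL. Compound was added and the mixture incubated at 37 °C with shaking (580 rpm) for 22 h. Aliquots were plated for colony counts at 2, 4, 6, 8 and 22 h, with a quantification limit of 100 CFU/mL. Runs were done in triplicate.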

In data set [2] the test system is Staphylococcus aureus. Briefly: Bactericidal activity against […] Staphylococcus aureus ATCC 25923 assessed as reduction in colony forming unit at 2.5 ug/ml measured at 2 hrs by time kill assay relative to control. The data set is classed as functional. Also noted: scale not given: the % may be the effect or the level left. The note with it: dose 2.5 µg/ml. Summed up: as §1

Data set [3] can be described thus: Selectivity index, ratio of CC50 for HEK293T cells assessed as reduction in cell viability measured after 24 hrs by MTT assay to MIC for Candida albicans CEMTC 34 assessed as bacterial growth inhibition by CLSI protocol based serial microdilution method. In kind it is toxicity. The note with it: human, read-out: Selectivity Index. Summed up: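 SI = CC₅₀ (HEK293T) / MIC. HEK293T cells were seeded at 20,000/well overnight, then exposed to 10–250 µg/mL in IMDM with 10% FBS for 24 h. MTT was added for 4 h, solubilised with SDS-HCl, and read at 570 nm; duplicates, ≥2 independent runs. MIC came from two-fold dilutions in Sabouraud dextrose broth at ~5 × 10⁵ CFU/mL, 37 °C with shaking, read at 595 nm, in duplicate.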
Background: Tetrazolium assays rely on reduction of a dye to a coloured formazan, in cell work by metabolically active cells.

Take `CCCCCCCCCCCC[N+]12CC[N+](Cc3ccccc3C[N+]34CC[N+](CCCCCCCCCCCC)(CC3)CC4)(CC1)CC2`: the Activity with Staphylococcus aureus [1] is listed as 99.9%; in the data set on Staphylococcus aureus [2], “>=99%”. Moreover, the selectivity ratio at 24 h in data set [3] came out at 1.
